Screening data (PubChem BioAssay)
Compounds with a hit are over-represented: about 2.3% of the library has one in this group of screens.
TAAR1 agonist – agonists of human TAAR1; Q96RJ0; CHO RD-HGA16 TAAR1, Fluo-8 calcium fluorescence; vehicle wells 0%, saturating PEA agonist 100%; activation, % at 3 µM; 360,000 tested, 0.99% active;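 active means activation above the mean activation of all test compounds in the run plus 3 SD, cut at about 38% in these data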
Target sequence (Q96RJ0 whole entry, looked up): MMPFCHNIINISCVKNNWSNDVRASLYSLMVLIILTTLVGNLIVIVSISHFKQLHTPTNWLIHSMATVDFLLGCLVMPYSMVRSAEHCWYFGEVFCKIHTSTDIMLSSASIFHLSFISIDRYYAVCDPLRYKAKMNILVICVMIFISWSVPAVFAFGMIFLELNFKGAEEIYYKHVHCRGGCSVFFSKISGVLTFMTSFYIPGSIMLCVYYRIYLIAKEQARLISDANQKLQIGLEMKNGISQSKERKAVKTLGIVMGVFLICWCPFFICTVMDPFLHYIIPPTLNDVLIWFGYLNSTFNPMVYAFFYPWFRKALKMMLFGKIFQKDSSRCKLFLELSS
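Benchmarks: low control DMSO, high control PEA (EC100); System: CHO RD-HGA16 cells carrying human TAAR1 plus Gα16; Detection: Fluo-8 fluorescence, 5 s baseline then 140 s kinetic read; Schedule: 17-24 h plating, Fluo-8 75 min 37 °C, 30 min RT; Read-out basis: % activation from peak over basal fluorescence ratio, DMSO-to-PEA scaled.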
OXTR potentiator – potentiators of human oxytocin receptor. P30559. CHO-OTR cells, Fluo-8 calcium fluorescence, potentiator mode; 0% = oxytocin EC15, 100% = EC100. activation, % at 3 µM. 320,000 tested, 0.061% active;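 active means activation above that plate's cutoff, the mean activation of tested compounds plus 3 SD, cut at about 6.6% in these data, passing the limit was not always enough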
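Material: human OTR in CHO cells. Compound: 3.0 µM, one dose. Timing: compound 6 min at room temperature before oxytocin, 100 s read. Evaluation: % activation of max/min ratio relative to oxytocin controls. Replication: single well per compound, singlicate. Signal: Fluo-8 calcium dye fluorescence.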
TAAR1 antag – human TAAR1 antagonism; AID 624466; 360,000 tested, 1.5% active; inhibition, % at 3 µM; CHO RD-HGA16 TAAR1, Fluo-8 calcium fluorescence, antagonist; Q96RJ0;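 active means inhibition above a per-plate cutoff, the mean inhibition of test compounds on that plate plus 3 SD, cut at about 49% in these data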
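System: RD-HGA16 CHO cells with stable hTAAR1 and Gα16 | Probe or stimulus: EC80 β-phenethylamine stimulus | Dosing: 3 µM, single point | Times: Dye loading 75 min at 37 °C, then 30 min room temperature | Measured by: Fluo-8 calcium-sensitive fluorescence | Read-out basis: % inhibition of agonist calcium response | Replicates: n of 1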
V1R ag counter – activates human V1a receptor in oxytocin agonist counter-screen; P37288; CHO-V1R cells, Fluo-8 calcium fluorescence, agonist mode; 0% DMSO, 100% 3 nM vasopressin; activation, % at 3 µM; 320,000 tested, 0.25% active;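 active means activation above the mean activation of all tested compounds plus 3 SD, per screening run, cut at about 20% in these data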;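 further: signal is peak over basal fluorescence ratio across a 100 second FLIPR read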
Target sequence (P37288 whole entry, looked up): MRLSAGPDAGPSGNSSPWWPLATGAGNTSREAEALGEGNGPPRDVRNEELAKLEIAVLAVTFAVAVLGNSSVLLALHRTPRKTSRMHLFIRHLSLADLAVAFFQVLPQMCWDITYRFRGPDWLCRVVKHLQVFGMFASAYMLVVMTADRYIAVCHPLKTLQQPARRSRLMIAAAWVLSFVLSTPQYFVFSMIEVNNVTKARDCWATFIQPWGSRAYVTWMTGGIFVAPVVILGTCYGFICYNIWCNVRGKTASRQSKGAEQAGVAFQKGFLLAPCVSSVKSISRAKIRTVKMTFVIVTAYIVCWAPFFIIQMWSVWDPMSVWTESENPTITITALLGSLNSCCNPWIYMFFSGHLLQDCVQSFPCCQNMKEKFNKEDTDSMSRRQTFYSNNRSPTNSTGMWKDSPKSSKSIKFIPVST
OXTR ag – activates the human oxytocin receptor | AID 2435 | 320,000 tested, 0.32% active | activation, % at 3 µM | CHO-OTR cells, Fluo-8 calcium fluorescence; normalized: DMSO 0%, oxytocin 100%;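 active means activation above the mean of all tested compounds plus 3 SD, cutoff set per screening run, cut at about 20% in these data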;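 further: peak over basal fluorescence ratio from a 100 s FLIPR kinetic read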
Large screens that a line does not name were inactive; ! = a repeat was not active.

CCN1CCN(c2ccc(NC(=O)c3ccc(Cl)c(S(=O)(=O)N4CCCC4)c3)cc2)CC1	none (no result: OXTR potentiator, V1R ag counter, OXTR ag)
CC(C)(C)C(=O)Nc1ccc(C(=O)N/N=C/c2ccccc2OC(=O)c2ccccc2)cc1	TAAR1 antag 53
NS(=O)(=O)c1ccc(NC(=O)Nc2ccc(Cl)cc2)cc1	TAAR1 agonist 40.7
CC(C)[C@H](CO)N(Cc1cccc(F)c1)c1nc(Nc2cccc(Cl)c2)c2ncn(C(C)C)c2n1	TAAR1 agonist 53.4, TAAR1 antag 72.7
COc1ccc(-n2sc3ccc(F)cc3c2=O)cc1	TAAR1 agonist 50
COc1ccc(N=Cc2c(O)n(-c3ccc(OC)cc3)c(=O)c3ccccc23)cc1	none
CN(Cc1nccs1)C(=O)C1CCC(=O)N(CCCc2ccccc2)C1 (stereo not drawn)	none (no result: OXTR potentiator, V1R ag counter, OXTR ag)
COC(=O)c1ccc(/C=C(\C#N)c2nc3ccccc3s2)cc1	V1R ag counter 24, OXTR ag 30
CCN1C(=O)N[C@@H](c2cccc(C(F)(F)F)c2)C(C(=O)OC)=C1C	none
Cc1ccc(C(=O)OCC(=O)N(CC(C)C)c2c(N)n(Cc3ccccc3)c(=O)[nH]c2=O)s1	none
CCC1CCCCN1CCCNC(=O)C1CC(=O)N(CCc2ccccc2)C1 (stereo not drawn)	none
O=C(Nc1ccccc1)Nc1ccc(-n2ccc(C(F)(F)F)n2)cc1	TAAR1 antag 58
Cc1ccc(/C=N/NC(=O)c2nnn(-c3nonc3N)c2-c2ccccc2)o1	TAAR1 agonist 43
O=C(C[C@H]1C/C=C\CC[C@H](Cc2ccc(F)cc2)C(=O)O[C@@H](c2ccccc2)CNC1=O)N[C@H](CO)Cc1ccccc1	TAAR1 agonist 52.7, TAAR1 antag 56.4, V1R ag counter 51.9, OXTR ag 33.3
CC(=NNc1nc2ccccc2s1)c1ccncn1	TAAR1 antag 63.6 (no result: OXTR potentiator, V1R ag counter, OXTR ag)
CC(C)Cn1c(N)c(C(=O)COC(=O)c2c(F)cccc2F)c(=O)n(C)c1=O	TAAR1 agonist 39
COC(=O)c1ccc(CNC(=O)c2ccc(S(=O)(=O)N(C)c3ccccc3OC)cc2)cc1	TAAR1 antag 57
CCOc1ccccc1N(C(=O)c1snc(C(N)=O)c1N)C(C(=O)NCc1ccccc1)c1ccc(O)cc1 (stereo not drawn)	none (no result: OXTR potentiator, V1R ag counter, OXTR ag)
O=C(CSc1ncnc2c1cnn2-c1ccccc1)Nc1ccccc1	TAAR1 agonist 39.5
O=C(NCc1ccccc1)c1cccc2c1C(=O)c1ccc(/C=C/c3ccccc3)cc1S2(=O)=O	TAAR1 antag 58
Cc1[nH]c2ccccc2c1C(=O)COC(=O)c1nccnc1N	none
COc1cc(OC)cc(C(=O)NNC(=O)c2ccc3ccccc3n2)c1	none (no result: OXTR potentiator, V1R ag counter, OXTR ag)
O=C(COC(=O)c1ccccc1C(=O)OCC(=O)NCCc1c[nH]c2ccccc12)NCCc1c[nH]c2ccccc12	TAAR1 antag 76
CN1C(=O)C(CC(=O)O)S/C1=N\N=C\c1ccc(O)cc1O (stereo not drawn)	none
CC(=O)/C=C(\C)N=Nc1c(O)[nH]c2ccccc12	none
Cc1ccc2c(=O)n3c(nc2c1)C(Cc1ccccc1)NC(=O)c1ccc(Cl)cc1-3 (stereo not drawn)	none
C[C@H](NC(=O)c1nc[nH]c1C(=O)NC1CCN(C(=O)OC(C)(C)C)CC1)C(=O)OCc1ccccc1	TAAR1 antag 56.5
Nc1ccccc1SC1CC(=O)N(c2ccc(Cl)c(Cl)c2)C1=O (stereo not drawn)	TAAR1 antag 59
CCn1c2ccccc2c2cc(NC(=O)c3ccc(=O)oc3)ccc21	none
C/C(N)=C(/C#N)C(=O)CSc1nnc(SCc2ccc(Cl)cc2)s1	TAAR1 antag 52!
CC(=O)Nc1ccc(S(=O)(=O)N2CCN(c3ccc(C(C)=O)cc3)CC2)cc1	none (no result: OXTR potentiator, V1R ag counter, OXTR ag)
O=C1/C(=C/c2cccs2)Cc2ccccc21	none
O=C(Nc1ccccc1C(F)(F)F)c1cc2ccccc2o1	none
Cc1ccc(CNC(=O)CC(C)S(=O)(=O)c2ccc3c(c2)NC(=O)CS3)o1 (stereo not drawn)	none
COc1ccc(N/C(N)=N/c2nc(C)cc(C)n2)cc1	TAAR1 antag 55 (no result: OXTR potentiator, V1R ag counter, OXTR ag)
CCn1c(N2CCN(S(=O)(=O)c3ccc(OC)cc3)CC2)nc2ccccc21	TAAR1 antag 49
Cc1ccc(CS(=O)(=O)CCC(=O)O)cc1	none
CCOc1ccc(/C=N/NC(=O)C(OC)c2ccccc2)cc1 (stereo not drawn)	none
Cc1cc(OCc2cc(C(=O)N3CCC(Oc4cccnc4)CC3)no2)cc(C)c1Cl	TAAR1 antag 53
COc1cc(-c2cc(C(=O)Nc3ccc(S(=O)(=O)NCc4ccco4)cc3)c3ccccc3n2)cc(OC)c1OC	TAAR1 antag 57
COc1cc(-c2cc(C(=O)Nc3ccccc3N3CCOCC3)c3ccccc3n2)cc(OC)c1OC	none
COc1cc(/C=C2\SC(=S)N(C(Cc3ccccc3)C(=O)O)C2=O)ccc1O (stereo not drawn)	V1R ag counter 30, OXTR ag 28
COc1ccc(-c2ccc3c(c2)S(=O)(=O)c2cccc(C(=O)N4CCN(C5CCCCC5)CC4)c2C3=O)cc1OC	TAAR1 antag 52
CCCCNCCCOc1cccc(Cl)c1Cl	TAAR1 agonist 37.9
O=C(NC1(Cc2ccccc2)CCN(Cc2ccc(-c3ccccc3)cc2)C1=O)c1ccccc1 (stereo not drawn)	TAAR1 antag 62
CCOc1ccc(C(=O)OCC(=O)NC2CCCC2)cc1OCC	none
Cc1cccc(NC(=O)CCc2ccccc2)c1C	none
CC(=O)N(C)c1ccc(NC(=O)Nc2ccc(Cl)cc2)cc1	TAAR1 agonist 44.4, TAAR1 antag 102.3
CN(C)c1ccc(NC(=O)c2sc(SCC(=O)Nc3nccs3)nc2N)cc1	TAAR1 antag 66.7
C1CCC(CNc2c3c(nc4nnnn24)CCCC3)CC1	none
C[C@H](CO)N1C[C@H](C)[C@@H](CN(C)Cc2ccc(Cl)c(Cl)c2)Oc2c(NC(=O)Cc3ccccc3)cccc2C1=O	TAAR1 antag 71.1
COc1ccc(-c2csc(NC(=O)CCS(=O)(=O)c3ccccc3)n2)c(OC)c1	TAAR1 antag 55
COc1ccc(S(=O)(=O)N2CCN(Cc3cccc(OC)c3OC)CC2)cc1	none
CCCc1ccc(OCc2ccc(C(=O)N3CCN(c4ccccn4)CC3)o2)c(OC)c1	TAAR1 antag 51
O=C(NCc1cc(C(F)(F)F)ccc1Cl)c1cccc2c1C(=O)c1ccc(N3CCCCC3)cc1S2(=O)=O	none
c1ccc2c(c1)OCCOCCOc1ccccc1OCCOCCO2	TAAR1 antag 53
COc1cc(-c2nc3ccccc3nc2-c2ccc(O)c(OC)c2)ccc1O	TAAR1 antag 53.5
O=[N+]([O-])c1ccc(/C=N/N2CCCCC2)cc1	none
Nc1ccccc1C(=O)N/N=C1\C2CN3CCN(C2)CC1(c1ccccc1)C3	OXTR potentiator 14
COc1ccc2sc(-c3ccc(S(C)(=O)=O)cc3)c(C#CCO)c2c1	none
